Laboratory results from ChEMBL document CHEMBL2331160, “Trimeric hemibastadin congener from the marine sponge Ianthella basta” (J Nat Prod, 2013).
Each block holds one molecule with its values, some of them ahead of it. Activity calls are given as the source filed them. The rule behind the calls is not given here.

Columns and labels:
L5178Y = test: Cytotoxicity against mouse L5178Y cells assessed as inhibition of cell proliferation by MTT assay; assay type: functional, cell-based
Aurora kinase A = target: T1, Aurora kinase A (Homo sapiens, UniProt O14965); test: Inhibition of aurora-A (unknown origin)
T1 sequence (O14965 whole entry): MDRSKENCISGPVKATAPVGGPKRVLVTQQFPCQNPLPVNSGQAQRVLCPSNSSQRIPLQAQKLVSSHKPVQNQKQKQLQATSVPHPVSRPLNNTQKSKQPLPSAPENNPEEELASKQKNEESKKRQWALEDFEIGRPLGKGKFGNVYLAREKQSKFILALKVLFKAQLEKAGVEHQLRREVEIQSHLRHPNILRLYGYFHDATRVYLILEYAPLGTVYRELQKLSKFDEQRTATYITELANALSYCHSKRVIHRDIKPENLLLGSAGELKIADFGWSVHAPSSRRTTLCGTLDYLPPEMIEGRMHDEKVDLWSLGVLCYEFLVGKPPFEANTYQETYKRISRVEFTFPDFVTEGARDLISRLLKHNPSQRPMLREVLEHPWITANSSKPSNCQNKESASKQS
In short: (§1)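 Biochemical (cell-free) assay within a panel of 24 protein kinases. Results reported as IC50 values. Procedure as described in earlier work.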

Aurora kinase B = Aurora kinase B (Homo sapiens, UniProt Q96GD4); test: Inhibition of aurora-B (unknown origin); in short: as §1
Sequence of Aurora kinase B (Q96GD4 whole entry): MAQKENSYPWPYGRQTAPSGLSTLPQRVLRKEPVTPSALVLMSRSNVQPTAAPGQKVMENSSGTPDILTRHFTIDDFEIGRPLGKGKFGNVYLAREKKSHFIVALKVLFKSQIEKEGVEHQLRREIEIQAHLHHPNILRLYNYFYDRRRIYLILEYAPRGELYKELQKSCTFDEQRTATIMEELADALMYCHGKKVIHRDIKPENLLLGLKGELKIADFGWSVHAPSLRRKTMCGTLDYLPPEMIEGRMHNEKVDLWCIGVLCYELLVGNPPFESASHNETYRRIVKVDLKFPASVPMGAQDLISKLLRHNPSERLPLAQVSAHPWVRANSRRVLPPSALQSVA

[1] = target: Epidermal growth factor receptor (Homo sapiens, UniProt P00533); test: Inhibition of EGFR (unknown origin); in short: as §1
Sequence of Epidermal growth factor receptor (P00533 whole entry): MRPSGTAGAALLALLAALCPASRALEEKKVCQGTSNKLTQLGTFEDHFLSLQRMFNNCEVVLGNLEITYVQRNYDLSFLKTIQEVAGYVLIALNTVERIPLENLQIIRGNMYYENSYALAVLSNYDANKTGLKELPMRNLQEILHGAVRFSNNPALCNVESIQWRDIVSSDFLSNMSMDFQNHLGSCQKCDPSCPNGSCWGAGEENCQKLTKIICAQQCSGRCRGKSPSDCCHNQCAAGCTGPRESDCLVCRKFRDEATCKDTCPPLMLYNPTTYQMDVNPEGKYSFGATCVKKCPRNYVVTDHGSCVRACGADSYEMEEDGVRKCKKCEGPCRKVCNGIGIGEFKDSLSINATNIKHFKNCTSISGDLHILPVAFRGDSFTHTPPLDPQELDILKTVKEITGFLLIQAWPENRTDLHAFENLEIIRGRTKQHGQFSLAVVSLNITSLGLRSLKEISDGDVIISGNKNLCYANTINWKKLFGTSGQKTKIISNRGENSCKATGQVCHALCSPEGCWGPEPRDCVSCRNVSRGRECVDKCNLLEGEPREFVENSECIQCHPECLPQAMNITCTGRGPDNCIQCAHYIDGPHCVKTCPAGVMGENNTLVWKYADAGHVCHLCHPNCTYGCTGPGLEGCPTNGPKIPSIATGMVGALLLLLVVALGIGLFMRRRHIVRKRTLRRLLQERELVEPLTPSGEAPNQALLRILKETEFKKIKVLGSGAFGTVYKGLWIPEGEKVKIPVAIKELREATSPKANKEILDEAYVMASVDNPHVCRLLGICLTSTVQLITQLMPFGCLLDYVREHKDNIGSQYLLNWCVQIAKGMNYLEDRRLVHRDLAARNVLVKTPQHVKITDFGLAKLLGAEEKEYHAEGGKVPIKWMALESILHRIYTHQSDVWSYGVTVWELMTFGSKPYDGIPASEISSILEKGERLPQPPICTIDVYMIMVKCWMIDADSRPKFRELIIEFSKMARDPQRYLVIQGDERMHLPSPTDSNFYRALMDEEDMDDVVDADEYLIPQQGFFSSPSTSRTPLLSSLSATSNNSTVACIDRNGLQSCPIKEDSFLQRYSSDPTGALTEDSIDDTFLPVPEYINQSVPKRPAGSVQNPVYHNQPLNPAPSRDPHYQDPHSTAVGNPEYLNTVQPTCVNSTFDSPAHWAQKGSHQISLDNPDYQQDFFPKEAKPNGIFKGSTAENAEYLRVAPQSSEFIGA

[2] = target: Receptor tyrosine-protein kinase erbB-2 (Homo sapiens, UniProt P04626); test: Inhibition of ERBB2 (unknown origin); in short: as §1
Sequence of Receptor tyrosine-protein kinase erbB-2 (P04626 whole entry): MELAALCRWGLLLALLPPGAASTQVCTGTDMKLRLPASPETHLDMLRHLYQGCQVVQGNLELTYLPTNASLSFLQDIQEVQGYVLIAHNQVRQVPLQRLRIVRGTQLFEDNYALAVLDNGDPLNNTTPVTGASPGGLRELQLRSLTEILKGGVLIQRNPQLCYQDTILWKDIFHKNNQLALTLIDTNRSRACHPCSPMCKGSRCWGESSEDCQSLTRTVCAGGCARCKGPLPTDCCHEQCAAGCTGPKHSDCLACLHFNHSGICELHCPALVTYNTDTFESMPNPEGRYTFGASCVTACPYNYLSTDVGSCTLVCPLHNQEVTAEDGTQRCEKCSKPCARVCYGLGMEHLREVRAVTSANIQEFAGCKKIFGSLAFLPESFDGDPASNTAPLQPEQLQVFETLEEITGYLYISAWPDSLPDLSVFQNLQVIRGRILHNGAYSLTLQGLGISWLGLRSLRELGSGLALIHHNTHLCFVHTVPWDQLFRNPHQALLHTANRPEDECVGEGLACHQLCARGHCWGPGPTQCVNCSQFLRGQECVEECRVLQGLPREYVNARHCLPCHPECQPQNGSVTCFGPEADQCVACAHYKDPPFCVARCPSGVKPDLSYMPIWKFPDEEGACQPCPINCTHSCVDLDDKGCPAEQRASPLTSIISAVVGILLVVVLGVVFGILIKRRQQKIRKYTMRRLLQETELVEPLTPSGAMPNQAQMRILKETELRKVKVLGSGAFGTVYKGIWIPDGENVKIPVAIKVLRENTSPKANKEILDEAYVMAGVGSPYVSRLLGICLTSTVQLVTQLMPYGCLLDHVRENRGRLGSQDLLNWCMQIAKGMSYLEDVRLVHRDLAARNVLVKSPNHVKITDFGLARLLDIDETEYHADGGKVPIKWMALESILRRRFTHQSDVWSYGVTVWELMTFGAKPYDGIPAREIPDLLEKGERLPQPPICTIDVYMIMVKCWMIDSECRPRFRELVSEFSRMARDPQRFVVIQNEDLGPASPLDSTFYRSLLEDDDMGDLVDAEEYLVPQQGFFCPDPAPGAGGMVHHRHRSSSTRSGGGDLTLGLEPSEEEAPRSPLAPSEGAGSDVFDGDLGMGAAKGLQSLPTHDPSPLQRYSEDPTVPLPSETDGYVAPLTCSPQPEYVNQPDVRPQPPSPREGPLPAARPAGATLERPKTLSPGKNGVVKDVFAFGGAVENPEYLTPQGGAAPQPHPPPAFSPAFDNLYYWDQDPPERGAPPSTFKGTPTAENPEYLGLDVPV

[3] = target: Cyclin-dependent kinase 4/cyclin D1 (Homo sapiens, UniProt P11802); test: Inhibition of CDK4/cyclin-D1 (unknown origin); assay type: protein-complex assay; in short: as §1
Sequence of Cyclin-dependent kinase 4/cyclin D1 (P11802 whole entry): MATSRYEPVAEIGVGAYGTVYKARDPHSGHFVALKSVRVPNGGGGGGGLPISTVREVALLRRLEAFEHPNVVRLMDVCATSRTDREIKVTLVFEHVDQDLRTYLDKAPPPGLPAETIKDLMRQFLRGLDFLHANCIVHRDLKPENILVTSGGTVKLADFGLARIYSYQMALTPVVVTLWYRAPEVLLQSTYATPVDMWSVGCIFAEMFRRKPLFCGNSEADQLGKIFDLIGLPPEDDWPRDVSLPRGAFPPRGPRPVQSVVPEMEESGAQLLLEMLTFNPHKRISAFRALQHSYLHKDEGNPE
Sequence of Cyclin-dependent kinase 4/cyclin D1 (P24385 whole entry, further chain): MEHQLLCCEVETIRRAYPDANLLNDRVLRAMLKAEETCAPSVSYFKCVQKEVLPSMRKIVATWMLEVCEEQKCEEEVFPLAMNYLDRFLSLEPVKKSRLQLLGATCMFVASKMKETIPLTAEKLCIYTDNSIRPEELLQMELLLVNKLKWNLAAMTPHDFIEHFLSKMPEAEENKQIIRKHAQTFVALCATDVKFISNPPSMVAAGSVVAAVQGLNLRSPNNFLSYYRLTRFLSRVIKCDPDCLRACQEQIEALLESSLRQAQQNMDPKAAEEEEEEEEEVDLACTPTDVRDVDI

Focal adhesion kinase 1 = Focal adhesion kinase 1 (Homo sapiens, UniProt Q05397); test: Inhibition of FAK (unknown origin); in short: as §1
[4] = target: Hepatocyte growth factor receptor (Homo sapiens, UniProt P08581); test: Inhibition of MET (unknown origin); in short: as §1
[5] = target: Mitogen-activated protein kinase kinase kinase 8 (Homo sapiens, UniProt P41279); test: Inhibition of COT (unknown origin)
Sequence of Mitogen-activated protein kinase kinase kinase 8 (P41279 whole entry): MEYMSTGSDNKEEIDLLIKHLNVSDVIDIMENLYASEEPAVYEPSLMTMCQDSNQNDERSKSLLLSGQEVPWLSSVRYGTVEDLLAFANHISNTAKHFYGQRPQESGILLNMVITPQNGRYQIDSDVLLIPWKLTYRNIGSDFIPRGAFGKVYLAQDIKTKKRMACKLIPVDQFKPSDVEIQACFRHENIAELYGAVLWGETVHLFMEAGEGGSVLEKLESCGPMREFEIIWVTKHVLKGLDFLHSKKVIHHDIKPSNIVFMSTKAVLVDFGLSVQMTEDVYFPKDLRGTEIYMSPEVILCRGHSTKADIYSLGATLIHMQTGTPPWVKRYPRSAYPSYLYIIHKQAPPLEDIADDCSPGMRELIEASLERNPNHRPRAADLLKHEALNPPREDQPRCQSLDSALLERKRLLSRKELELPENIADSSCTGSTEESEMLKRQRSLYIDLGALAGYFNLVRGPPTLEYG
In short: (§2)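 Biochemical (cell-free) assay using a panel of 24 protein kinases. The read-out was the IC50.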

[6] = target: Proto-oncogene tyrosine-protein kinase Src (Homo sapiens, UniProt P12931); test: Inhibition of SRC (unknown origin); in short: as §1
[7] = target: Insulin-like growth factor 1 receptor (Homo sapiens, UniProt P08069); test: Inhibition of IGF1R (unknown origin); in short: as §1
[8] = target: Platelet-derived growth factor receptor beta (Homo sapiens, UniProt P09619); test: Inhibition of PDGFR-beta (unknown origin)
[9] = target: Serine/threonine-protein kinase B-raf (Homo sapiens, UniProt P15056, V600E); test: Inhibition of B-RAF V600E mutant (unknown origin); in short: as §1
Sequence of Serine/threonine-protein kinase B-raf (P15056 2-766 V600E limits assumed): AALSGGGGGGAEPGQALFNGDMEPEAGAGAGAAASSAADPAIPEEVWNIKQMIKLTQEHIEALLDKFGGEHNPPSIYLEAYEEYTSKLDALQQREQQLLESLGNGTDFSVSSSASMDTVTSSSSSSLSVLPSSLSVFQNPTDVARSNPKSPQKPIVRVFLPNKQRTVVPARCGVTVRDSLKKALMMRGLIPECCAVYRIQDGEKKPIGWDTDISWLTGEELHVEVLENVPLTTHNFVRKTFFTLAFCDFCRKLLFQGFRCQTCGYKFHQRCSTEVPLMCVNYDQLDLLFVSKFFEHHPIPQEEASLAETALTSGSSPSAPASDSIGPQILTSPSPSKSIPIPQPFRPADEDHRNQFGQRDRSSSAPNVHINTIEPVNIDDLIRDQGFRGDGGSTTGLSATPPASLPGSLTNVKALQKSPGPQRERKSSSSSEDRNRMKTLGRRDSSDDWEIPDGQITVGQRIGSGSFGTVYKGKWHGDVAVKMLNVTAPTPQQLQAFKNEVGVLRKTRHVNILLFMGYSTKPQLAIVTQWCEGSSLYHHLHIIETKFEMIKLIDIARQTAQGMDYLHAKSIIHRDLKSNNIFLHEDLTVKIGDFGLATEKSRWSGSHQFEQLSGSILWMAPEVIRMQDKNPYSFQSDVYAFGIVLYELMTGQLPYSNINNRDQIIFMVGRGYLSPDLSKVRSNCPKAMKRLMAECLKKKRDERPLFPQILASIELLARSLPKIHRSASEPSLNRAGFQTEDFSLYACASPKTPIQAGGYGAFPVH

Insulin receptor = Insulin receptor (Homo sapiens, UniProt P06213); test: Inhibition of INSR (unknown origin); in short: as §1
[10] = target: Vascular endothelial growth factor receptor 2 (Homo sapiens, UniProt P35968); test: Inhibition of VEGFR2 (unknown origin); in short: as §1
[11] = target: T2, Serine/threonine-protein kinase PLK4 (Homo sapiens, UniProt O00444); test: Inhibition of SAK (unknown origin); in short: as §1
T2 sequence (O00444 whole entry): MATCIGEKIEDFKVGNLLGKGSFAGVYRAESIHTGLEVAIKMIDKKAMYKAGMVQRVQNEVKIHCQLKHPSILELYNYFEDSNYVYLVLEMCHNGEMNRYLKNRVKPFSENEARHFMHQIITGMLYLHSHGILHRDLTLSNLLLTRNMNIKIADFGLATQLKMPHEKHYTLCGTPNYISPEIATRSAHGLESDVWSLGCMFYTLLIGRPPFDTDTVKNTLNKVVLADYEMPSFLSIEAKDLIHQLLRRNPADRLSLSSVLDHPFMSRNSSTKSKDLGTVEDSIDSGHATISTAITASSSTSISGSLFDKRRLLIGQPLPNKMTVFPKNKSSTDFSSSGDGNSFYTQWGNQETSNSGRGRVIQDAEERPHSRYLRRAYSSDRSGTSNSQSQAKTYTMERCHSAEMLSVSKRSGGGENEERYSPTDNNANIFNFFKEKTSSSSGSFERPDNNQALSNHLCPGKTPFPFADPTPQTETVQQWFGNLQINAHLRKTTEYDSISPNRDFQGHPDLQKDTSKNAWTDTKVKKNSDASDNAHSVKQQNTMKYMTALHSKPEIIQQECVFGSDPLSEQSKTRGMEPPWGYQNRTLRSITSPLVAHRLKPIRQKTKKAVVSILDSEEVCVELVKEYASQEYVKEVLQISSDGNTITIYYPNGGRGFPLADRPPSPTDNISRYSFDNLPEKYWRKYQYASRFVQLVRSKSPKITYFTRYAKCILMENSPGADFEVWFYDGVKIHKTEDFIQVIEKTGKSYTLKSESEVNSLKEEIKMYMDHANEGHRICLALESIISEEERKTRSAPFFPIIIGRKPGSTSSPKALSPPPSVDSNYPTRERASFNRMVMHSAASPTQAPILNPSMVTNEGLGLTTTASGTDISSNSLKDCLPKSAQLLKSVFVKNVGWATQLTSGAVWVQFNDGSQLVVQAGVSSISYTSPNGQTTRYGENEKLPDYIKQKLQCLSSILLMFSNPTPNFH

[12] = target: T3, Receptor-type tyrosine-protein kinase FLT3 (Homo sapiens, UniProt P36888); test: Inhibition of FLT3 (unknown origin); in short: as §2
T3 sequence (P36888 whole entry): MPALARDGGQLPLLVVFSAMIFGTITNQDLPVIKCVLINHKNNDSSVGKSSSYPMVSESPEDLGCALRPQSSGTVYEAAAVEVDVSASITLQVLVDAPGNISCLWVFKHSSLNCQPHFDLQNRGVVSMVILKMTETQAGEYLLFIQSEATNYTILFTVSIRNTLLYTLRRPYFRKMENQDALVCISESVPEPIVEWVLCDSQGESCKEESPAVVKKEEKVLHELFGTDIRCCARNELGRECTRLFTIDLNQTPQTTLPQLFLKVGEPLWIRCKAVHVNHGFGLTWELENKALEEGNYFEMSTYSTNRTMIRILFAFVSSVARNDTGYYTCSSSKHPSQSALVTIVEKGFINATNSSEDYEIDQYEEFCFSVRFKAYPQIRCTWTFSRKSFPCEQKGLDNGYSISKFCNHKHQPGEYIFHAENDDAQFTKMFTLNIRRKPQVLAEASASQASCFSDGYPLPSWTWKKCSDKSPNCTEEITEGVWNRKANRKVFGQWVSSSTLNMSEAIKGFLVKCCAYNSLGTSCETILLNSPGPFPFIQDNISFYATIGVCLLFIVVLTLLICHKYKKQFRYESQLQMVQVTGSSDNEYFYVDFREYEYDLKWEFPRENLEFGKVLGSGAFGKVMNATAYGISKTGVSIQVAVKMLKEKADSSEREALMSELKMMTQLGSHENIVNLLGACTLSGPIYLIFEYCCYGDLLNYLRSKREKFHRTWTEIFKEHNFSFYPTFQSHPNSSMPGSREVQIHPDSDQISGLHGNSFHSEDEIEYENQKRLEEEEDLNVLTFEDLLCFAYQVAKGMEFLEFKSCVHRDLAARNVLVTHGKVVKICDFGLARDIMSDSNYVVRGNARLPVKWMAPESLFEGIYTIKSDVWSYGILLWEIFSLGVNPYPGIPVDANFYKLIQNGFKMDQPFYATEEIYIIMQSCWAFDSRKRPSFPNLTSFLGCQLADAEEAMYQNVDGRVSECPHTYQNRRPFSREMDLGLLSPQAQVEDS

Ephrin type-B receptor 4 = Ephrin type-B receptor 4 (Homo sapiens, UniProt P54760); test: Inhibition of EPHB4 (unknown origin); in short: as §1
[13] = target: Vascular endothelial growth factor receptor 3 (Homo sapiens, UniProt P35916); test: Inhibition of VEGFR3 (unknown origin); in short: as §1
[14] = target: T4, NUAK family SNF1-like kinase 1 (Homo sapiens, UniProt O60285); test: Inhibition of ARK5 (unknown origin); in short: as §1
T4 sequence (O60285 whole entry): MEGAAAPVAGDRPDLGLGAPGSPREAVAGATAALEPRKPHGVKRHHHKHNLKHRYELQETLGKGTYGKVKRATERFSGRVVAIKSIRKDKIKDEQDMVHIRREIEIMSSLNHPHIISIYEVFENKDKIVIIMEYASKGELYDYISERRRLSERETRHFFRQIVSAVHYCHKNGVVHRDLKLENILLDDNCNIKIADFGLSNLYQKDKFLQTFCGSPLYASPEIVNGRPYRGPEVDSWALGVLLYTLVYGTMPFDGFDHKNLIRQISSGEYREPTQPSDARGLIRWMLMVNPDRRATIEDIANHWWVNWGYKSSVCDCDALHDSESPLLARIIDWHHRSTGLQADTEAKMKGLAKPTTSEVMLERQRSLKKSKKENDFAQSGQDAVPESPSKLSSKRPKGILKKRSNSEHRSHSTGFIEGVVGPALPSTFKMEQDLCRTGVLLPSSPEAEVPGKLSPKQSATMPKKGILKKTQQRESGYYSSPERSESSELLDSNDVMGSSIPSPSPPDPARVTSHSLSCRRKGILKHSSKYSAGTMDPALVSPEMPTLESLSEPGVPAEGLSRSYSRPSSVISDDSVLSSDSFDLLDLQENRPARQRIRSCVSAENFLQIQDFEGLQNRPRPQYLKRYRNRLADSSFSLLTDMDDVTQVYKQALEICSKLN

Angiopoietin-1 receptor = Angiopoietin-1 receptor (Homo sapiens, UniProt Q02763); test: Inhibition of TIE2 (unknown origin); in short: as §1
[15] = target: Cyclin-dependent kinase 2/cyclin A (Homo sapiens, UniProt P24941); test: Inhibition of CDK2/cyclin-A (unknown origin); assay type: protein-complex assay; in short: as §1
[16] = target: Serine/threonine-protein kinase PLK1 (Homo sapiens, UniProt P53350); test: Inhibition of PLK1 (unknown origin); in short: as §1

Structure (SMILES): O=C1N/C=C/c2ccc(c(Br)c2)Oc2cc(ccc2O)CCNC(=O)/C(=N/O)Cc2cc(Br)c(c(Br)c2)Oc2cc(cc(Br)c2O)C/C1=N\O [BASTADIN 11]
- IC50 (L5178Y): 3700 nM

- IC50 (Aurora kinase A): 1300 nM
- IC50 (Aurora kinase B): 1600 nM
- IC50 [1]: 2900 nM
- IC50 [2]: 4500 nM
- IC50 [3]: 4000 nM
Structure (SMILES): O=C1NCCc2ccc(O)c(c2)Oc2c(Br)cc(cc2Br)CCNC(=O)/C(=N/O)Cc2cc(Br)c(O)c(c2)Oc2c(Br)cc(cc2Br)C/C1=N\O [BASTADIN 16]
- IC50 (L5178Y): 1900 nM

- IC50 (Focal adhesion kinase 1): 3500 nM
- IC50 [4]: 800 nM
- IC50 (Aurora kinase A): 2600 nM
- IC50 (Aurora kinase B): 2300 nM
- IC50 [5]: 1300 nM
- IC50 [1]: 600 nM
- IC50 [6]: 700 nM
- IC50 [7]: 1000 nM
- IC50 [8]: 4000 nM
- IC50 [9]: 1700 nM
- IC50 (Insulin receptor): 1400 nM
- IC50 [10]: 600 nM
- IC50 [11]: 700 nM
- IC50 [12]: 1400 nM
- IC50 (Ephrin type-B receptor 4): 3400 nM
- IC50 [13]: 1600 nM
- IC50 [2]: 2100 nM
- IC50 [14]: 1700 nM
- IC50 (Angiopoietin-1 receptor): 600 nM
- IC50 [15]: 6500 nM
- IC50 [16]: 6400 nM
- IC50 [3]: 1400 nM
Structure (SMILES): O=C(NCCc1ccc(O)c(Br)c1)/C(Cc1cc(Br)c(O)c(Oc2ccc(CCNC(=O)/C(Cc3cc(Br)c(O)c(-c4cc(C/C(=N\O)C(=O)NCCc5ccc(O)c(Br)c5)cc(Br)c4O)c3)=N/O)cc2Br)c1)=N/O [SESQUIBASTADIN 1]
- inhibition (L5178Y): inactive
